Measured values from different studies.
Protocols differ between the studies behind these lines.
Cell line: PC-3
Effect on: cell growth or viability

For `CC(C)Cc1ccc([C@H](C)C(=O)O)cc1`, the IC50 was 553 µM (SRB; 72 h).
The IC50 of `COc1cc(C(=O)c2nc(-c3cccc4[nH]cnc34)c[nH]2)cc(OC)c1OC` is reported as 0.0158 µM (MTS; 72 h).
`O=C1/C(=C/c2ccc3ccccc3c2O)NC(=S)N1c1ccccc1` gave an IC50 of 6.04 µg/mL (MTT).
`COc1cc(C(=O)c2nc(-c3cccc4[nH]ccc34)c[nH]2)cc2c1OC=CO2` has an IC50 of 0.0102 µM (MTS; 72 h).
With `CS(=O)(=O)NCCCCN=C=S` the IC50 was 25.4 µM (MTT; 24 h).
The IC50 of `CC(=NNC(=O)c1cc(-c2ccccc2)n(-c2ccc(S(N)(=O)=O)cc2)n1)c1ccc(Br)cc1` is reported as 48 µM (fluorescence; 48 h).
`COc1cc(C(=O)c2nc(-c3cccc4[nH]ccc34)cs2)cc(OC)c1OC` gave an IC50 of 0.0065 µM (MTS; 72 h).
For `COc1cccc2c1C(=O)c1c(O)c3c(c(O)c1C2=O)C[C@@](O)(C(=O)CO)C[C@@H]3O[C@H]1C[C@H](N)[C@H](O)[C@H](C)O1`, the IC50 was 0.3 µM (MTT; 72 h).
For `CC1=CC(=O)C(C(C)C)=CC1=O`, the IC50 was 12.8 µM (SRB; 48 h).
`Nc1cc2cccnc2c2ncccc12` has an IC50 of 6.2 µM (MTT; 48 h; dark).
With `CC(=O)O[C@H]1C(=O)[C@@]2(C)[C@H]([C@H](OC(=O)c3ccccc3)[C@]3(O)C[C@H](OC(=O)[C@H](O)[C@@H](NC(=O)c4ccccc4)c4ccccc4)C(C)=C1C3(C)C)[C@]1(OC(C)=O)CO[C@@H]1C[C@@H]2O` the IC50 was 0.0004 µM (MTS; 72 h).
`NS(=O)(=O)c1ccc(-n2nc(C(=O)NN=Cc3ccc(O)cc3)cc2-c2ccccc2)cc1` has an IC50 of 17.2 µM (fluorescence; 48 h).
With `COc1cc(C(=O)c2nc(-c3cccc4cc[nH]c34)c[nH]2)cc(OC)c1OC` the IC50 was 0.0316 µM (MTS; 72 h).
`CC(=NNC(=O)c1cc(-c2ccccc2)n(-c2ccc(S(N)(=O)=O)cc2)n1)c1ccc(C)cc1` has an IC50 of 19.2 µM (fluorescence; 48 h).
With `COc1cc(C(=O)c2nc(-c3cccc4c3CC(=O)N4)c[nH]2)cc(OC)c1OC` the IC50 was 0.0186 µM (MTS; 72 h).
With `NS(=O)(=O)c1ccc(-n2nc(-c3nnc(CCl)o3)cc2-c2ccccc2)cc1` the IC50 was 36.2 µM (fluorescence; 48 h).
With `O=P1(c2ccccc2)CCCCC1` the IC50 was greater than 100 µM (MTT; 72 h).
`COc1ccc(C=NNC(=O)c2cc(-c3ccccc3)n(-c3ccc(S(N)(=O)=O)cc3)n2)cc1OC` has an IC50 of 27.1 µM (fluorescence; 48 h).
`O=c1[nH]cc(F)c(=O)[nH]1` gave an IC50 of greater than 360 µM (MTT; 72 h).
